Values after ≈ are worked out from the molar mass of the structure shown.
Key:
[1] = Solubility in phosphate buffer at pH 7.4; format: physicochemical
How it was run: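 Kinetic solubility was measured in phosphate buffer pH 7.4 with 5% DMSO, prepared from a 10 mM DMSO stock. Samples were vortexed, then centrifuged at 4300 RPM for 10 min to remove insoluble material. The supernatant was quantified by HPLC/UV against a calibration standard.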

Homo sapiens = species on record: Homo sapiens; assay: Stability in human plasma at 10 uM after 2 hrs
[2] = Stability in human liver microsome at 2 uM after 1 hr; format: ADME; settings: liver microsomes, read-out: Stability
How it was run: (§1)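 Compound was incubated at 37 °C for 1 h with cryopreserved pooled male human or rat liver microsomes. Loss of prodrug was tracked by LC/MS/MS. Percent remaining at 1 h was taken as the end-point peak area over the time-0 peak area.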

[3] = Stability in rat plasma at 10 uM after 2 hrs; format: ADME, cell-free; settings: read-out: Stability
How it was run: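 Frozen pooled human or rat plasma (sodium heparin) was incubated with compound at 37 °C for 2 h. Prodrug disappearance was followed by LC/MS/MS. Percent remaining is the prodrug peak area at 2 h divided by the area at time 0.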

[4] = Oral bioavailability in Sprague-Dawley rats; format: ADME, organism-based; settings: rat, in vivo
How it was run: (§2)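 Plasma was acetonitrile-precipitated and analysed by LC/MS/MS for prodrug and parent, then AUC was computed. From dose-normalized AUCs, Abs = AUC_PO,PV/AUC_IV,JV and F = AUC_PO,JV/AUC_IV,JV.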

[5] = Stability in rat liver microsome at 2 uM after 1 hr; format: ADME; settings: liver microsomes, read-out: Stability; how it was run: as §1
[6] = Oral absorption in Sprague-Dawley rats; format: ADME, organism-based; settings: rat, in vivo; how it was run: as §2

SMILES	solubility [1]	remaining at 2 h, 10 µM (Homo sapiens)	remaining at 1 h, 2 µM [2]	remaining at 2 h, 10 µM [3]	bioavailability [4]	remaining at 1 h, 2 µM [5]	Fa [6]
CC(C)(C)ONC(=N)c1ccc2[nH]c(-c3cccc(-c4ccccc4O)c3O)cc2c1	< 10 µM	100%	100%	99%	38%	78%	60%
N/C(=N/C(=O)OCC(Cl)(Cl)Cl)c1ccc2[nH]c(-c3cccc(-c4ccccc4O)c3O)cc2c1	< 10 µM	100%	87%	89%	14%	9%	21%
CC(=O)OC(C)OC(=O)NC(=N)c1ccc2[nH]c(-c3cccc(-c4ccccc4O)c3O)cc2c1 (stereo not drawn)	< 10 µM	96%	9%	37%		12%	
CC(C)OC(=O)NC(=N)c1ccc2[nH]c(-c3cccc(-c4ccccc4O)c3O)cc2c1	< 10 µM	100%		100%	23%	49%	53%
CCOC(=O)NC(=N)c1ccc2[nH]c(-c3cccc(-c4ccccc4O)c3O)cc2c1	< 10 µM	100%	37%	95%		53%	

Results, then the compound that gave them:

solubility [1]	remaining at 2 h, 10 µM (Homo sapiens)	remaining at 1 h, 2 µM [2]	remaining at 2 h, 10 µM [3]	bioavailability [4]	remaining at 1 h, 2 µM [5]	Fa [6]	SMILES
83 µM (≈ 30 µg/mL)	100%	61%	100%	< 1%	100%		N=C(N)c1ccc2[nH]c(-c3cccc(-c4cc(F)ccc4O)c3O)cc2c1
25 µM (≈ 10 µg/mL)	100%	63%	100%	10%	69%	54%	CC(C)ONC(=N)c1ccc2[nH]c(-c3cccc(-c4ccccc4O)c3O)cc2c1
43 µM (≈ 16.7 µg/mL)	100%	50%	100%	67%	70%	53%	CCONC(=N)c1ccc2[nH]c(-c3cccc(-c4ccccc4O)c3O)cc2c1
24 µM (≈ 9.59 µg/mL)	100%	55%	94%	100%	42%	100%	C=CCO/N=C(/N)c1ccc2[nH]c(-c3cccc(-c4ccccc4O)c3O)cc2c1
				16%		100%	Oc1ccccc1-c1cccc(-c2nc3ccccc3[nH]2)c1O
				< 1%		< 1%	N=C(N)c1ccc2nc(-c3cccc(-c4cc(F)ccc4O)c3O)[nH]c2c1
380 µM (≈ 137 µg/mL)	97%	41%	94%	15%	9%	39%	N/C(=N/O)c1ccc2[nH]c(-c3cccc(-c4ccccc4O)c3O)cc2c1

— ChEMBL document CHEMBL1146956, “Factor VIIa inhibitors: a prodrug strategy to improve oral bioavailability” (Bioorg Med Chem Lett, 2006)
